Compound activity deposited in PubChem by several laboratories.
Rows were chosen to be rich in hits. Some 6.4% of all compounds tested hit in one or more screens of this group.
Tb MetRS inh = blocks T. brucei methionyl-tRNA synthetase activity; purified T. brucei MetRS, ATP depletion, Kinase-Glo luminescence; inhibition, % at 11.9 µM; 360,000 tested, 0.4% active;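 active = inhibition above a per-plate cutoff of the control wells' mean inhibition plus 3 SD, cut at about 5.5% in these data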
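Material – parasite MetRS enzyme · Medium – HEPES-MgCl2-KCl buffer plus DTT, spermine, BSA, pyrophosphatase · Reagent – ATP, methionine and E. coli bulk tRNA substrates · Times – 15 min enzyme-compound preincubation, 2 h reaction, 10 min detection, 25 °C · Measured by – luminescence of leftover ATP · Evaluation – percent inhibition relative to median high and low control wells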
EBV gp42 block = EBV gp42 inhibition. Q1HVG2. Fluorescence polarization binding assay, mP read-out. inhibition, % (tested at 21.74 µM). 220,000 tested, 0.42% active. AID 1085; in the data active = inhibition above about 50%
Target sequence (Q1HVG2 whole entry, looked up): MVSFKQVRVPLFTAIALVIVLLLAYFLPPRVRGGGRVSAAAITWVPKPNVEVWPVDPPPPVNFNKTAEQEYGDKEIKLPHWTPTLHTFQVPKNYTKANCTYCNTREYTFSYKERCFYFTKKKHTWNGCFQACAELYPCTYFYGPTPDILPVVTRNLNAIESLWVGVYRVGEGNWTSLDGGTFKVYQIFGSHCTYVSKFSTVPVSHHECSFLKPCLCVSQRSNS
WT yeast gro inh = growth inhibition of WT yeast, mitochondrial fusion screen. mitochondrial fusion phenotypic screen, WT strain. inhibition, % at 10 µM. 190,000 tested, 2.1% active. AID 1362; in the data active = inhibition above about 58%; tested in S. cerevisiae
CHOP inhibitor = blocks CHOP induction under ER stress. CHO-K1 CHOP-promoter luciferase, tunicamycin-induced, 15-18 h. 220,000 tested, 3.8% active. inhibition, % at 10 µM;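 active = compounds that reduced the stress-induced luciferase reporter signal by more than about 70% of percent inhibition, limit read from the data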
NR3A LBD binder = modulators (binders) of human NR3A ligand-binding domain | 340,000 tested, 2.5% active | Tm shift relative to glycine control, % at 25 µM | NR3A LBD differential scanning fluorimetry, Tm shift; 0% = protein alone, 100% = glycine-bound protein;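 active = melting temperature shift of at least 10% of the positive control shift, at one fixed dose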
MPTP inh = inhibitors of mitochondrial permeability transition pore | AID 602449 | inhibition, % at 10 µM | isolated mouse mitochondria, Ca2+ swelling absorbance, 30 min | 360,000 tested, 1.4% active;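 active = inhibition of 50% or more, scaled per plate between neutral and stimulator controls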
Of the large screens only hits and unclear results are named; the others gave an inactive call.

CN(CCc1ccccn1)C(=O)CCC1CCCN(C(=O)CCOc2ccccc2)C1 (configuration not stated)	none
OC1CCN(C(=S)NCCc2ccccc2)CC1	none
CNC(=S)Nc1ccc([N+](=O)[O-])cc1C	none
C#CCOCCOCCOCCNc1nc(N2CCN(C(=O)CCCCCCCCCCNC(=O)[C@H]([C@@H](C)CC)n3cc(CCCCCN)nn3)CC2)nc(N2CCN(C(=O)CCCCCCCCCCNC(=O)[C@@H]([C@H](C)O)n3cc(C)nn3)CC2)n1	NR3A LBD binder 17 (no result: EBV gp42 block, WT yeast gro inh, CHOP inhibitor)
Cc1c(O)ccc(C(=O)COc2ccccc2F)c1O	NR3A LBD binder 35
COc1cccc(C2NC(c3cccc(OC)c3O)C(C)C(=O)C2C)c1O (configuration not stated)	none (no result: WT yeast gro inh)
O=C(COC(=O)/C=C/c1ccc(F)cc1)NC1CC1	none (no result: EBV gp42 block, WT yeast gro inh, CHOP inhibitor)
Cc1cc(C)c2c3c(sc2n1)C1(CCSCC1)C(C#N)=C(N)O3	NR3A LBD binder 16
Cc1sc(NC(=O)CSC2=NCCS2)nc1-c1ccccc1	CHOP inhibitor 72.6
CC1(c2ccccc2Cl)NC(=O)N(CC(=O)N2CCc3ccccc32)C1=O (configuration not stated)	none (no result: EBV gp42 block, WT yeast gro inh, CHOP inhibitor)
Cc1cnc(NC(=O)CCCSc2nc3ccccc3s2)s1	CHOP inhibitor 77
CC(C)CC(C(=O)O)N1C(=O)[C@@H]2[C@H](C1=O)[C@@H]1C[C@H]2C(Br)C1Br (some centres not stated)	none
CCCCOP(=O)(OCCCC)C(Nc1ccccc1)c1ccc2c(c1)OCO2 (configuration not stated)	WT yeast gro inh 65, CHOP inhibitor 91, NR3A LBD binder 14
CCOC(=O)C(C(=O)OCC)C1CS(=O)(=O)CC1C(C(=O)OCC)C(=O)OCC (configuration not stated)	none
CCOc1ccc(NC(=O)C2CCN(S(=O)(=O)c3cccnc3)CC2)cc1	none
NNC(=O)c1ccc(COc2cccc3ccccc23)cc1	WT yeast gro inh 73
COc1ccc(N2CCN(S(=O)(=O)CCNC(=O)C3CC3)CC2)cc1	NR3A LBD binder 13 (no result: EBV gp42 block, WT yeast gro inh, CHOP inhibitor)
CCOc1cccc(-c2c(C(=O)N/N=C(\C)c3ccncc3)nnn2-c2nonc2N)c1	none (no result: EBV gp42 block, WT yeast gro inh, CHOP inhibitor)
O=[N+]([O-])c1ccc(C[n+]2cccc3ccc4cccnc4c32)cc1	WT yeast gro inh 59
COCCNC(=O)C(=O)NCC1OCCN1S(=O)(=O)c1ccc(C)cc1 (configuration not stated)	NR3A LBD binder 14.1 (no result: EBV gp42 block, WT yeast gro inh, CHOP inhibitor)
C[C@H](CO)N1C[C@H](C)[C@@H](CN(C)Cc2ccc3cccnc3c2)OCc2cnnn2CCCC1=O	none (no result: EBV gp42 block, WT yeast gro inh, CHOP inhibitor, NR3A LBD binder)
CCc1nnc(NC(=O)COc2ccc(N(C)S(=O)(=O)c3ccc(C)cc3)cc2)s1	none
COc1ccc(C(=O)N/C(N)=N/c2nc3ccccc3o2)cc1	none
O=C(O)c1ccc(COc2ccc([N+](=O)[O-])cc2Cl)cc1	none (no result: EBV gp42 block, WT yeast gro inh, CHOP inhibitor, NR3A LBD binder)
CCCS(=O)(=O)N1CCC(C(=O)NC2CCCC(C)C2C)CC1 (configuration not stated)	none
Cc1cc(C)c(NC(=O)Cn2nnc(C(=O)NCc3cccs3)c2N)c(C)c1	CHOP inhibitor 84.9
O=C(O)C1CCCCC1C(=O)Nc1ccc(F)cc1F (configuration not stated)	WT yeast gro inh 96.9
Cc1ccsc1/C=N/Nc1ccc(C(=O)O)cc1	none (no result: EBV gp42 block, WT yeast gro inh, CHOP inhibitor)
O=c1cc(-c2ccccc2)oc2cc(O)c(O)c(O)c12	none (no result: EBV gp42 block, WT yeast gro inh, CHOP inhibitor, MPTP inh)
Oc1ccccc1/C=N/Nc1cc(N2CCCC2)nc(N2CCCC2)n1	WT yeast gro inh 74
COc1ccc(S(=O)(=O)N2CCOCC2)cc1NC(=O)Cc1ccccc1Cl	none
Fc1cccc(Cl)c1CNCCCSc1ncccn1	none (no result: EBV gp42 block, WT yeast gro inh, CHOP inhibitor)
CC(NCC(O)COC1CCC(C(C)(C)C)CC1)c1ccccc1 (configuration not stated)	WT yeast gro inh 71.5, CHOP inhibitor 89.8
COc1ccccc1NC(=S)NC(=O)/C=C/c1ccco1	none
FC(F)Sc1ccc(N=C2NN=C(c3ccc4c(c3)OCCO4)CS2)cc1	NR3A LBD binder 14.8
CC(=O)Nc1ccc(NC(=O)COC(=O)c2cc([N+](=O)[O-])ccc2N2CCOCC2)cc1	NR3A LBD binder 23.2 (no result: EBV gp42 block, WT yeast gro inh, CHOP inhibitor)
Cc1[nH]c2ccccc2c1C(=O)/C=C\c1ccccc1Cl	CHOP inhibitor 73.8, NR3A LBD binder 10.6
COc1ccc(OCC(=O)Nc2ccc(N3CCCCC3)cc2)cc1	NR3A LBD binder 19
Clc1ccc(-c2cnc(Oc3ccccc3)nc2)cc1	none
O=[N+]([O-])c1ccccc1/C=N/n1c(C2CCCCC2)n[nH]c1=S	WT yeast gro inh 58
COCCCN1CCN(C2Cc3ccccc3Sc3ccc(Cl)cc32)CC1 (configuration not stated)	none
Cc1ccccc1OCCCN1C(=O)C(=O)c2cccc(C)c21	CHOP inhibitor 107.3
CC1CC(C)(C)N2C(=O)C3(Nc4ccccc4S3)c3cccc1c32 (configuration not stated)	WT yeast gro inh 67, CHOP inhibitor 91
COc1ccc(NC(=O)NCCCCc2ccccc2)cc1OC	none (no result: EBV gp42 block, WT yeast gro inh, CHOP inhibitor)
O=C(CSc1nnc(CCCO)n1-c1ccccc1)Nc1nccs1	CHOP inhibitor 85
N#C/C(=C\c1c(N2CCC(C(N)=O)CC2)nc2ccccn2c1=O)S(=O)(=O)c1ccc(Cl)cc1	none (no result: WT yeast gro inh)
Cc1ccc(S(=O)(=O)N2CCN(C(=O)C3CCN(c4ncnc5sc(C)c(C)c45)CC3)CC2)c(C)c1	none (no result: EBV gp42 block, WT yeast gro inh, CHOP inhibitor)
Cc1cnc(NC(=O)c2c(O)c3cccc4c3n(c2=O)CCC4)s1	CHOP inhibitor 76 (no result: Tb MetRS inh, NR3A LBD binder, MPTP inh)
COc1cc(-c2nnc(-c3cc(OC)c(OC)c(OC)c3)o2)cc(OC)c1OC	none
CC(=O)Nc1ccc(C=NNc2ccc([N+](=O)[O-])cc2S(=O)(=O)Nc2ccccc2C(=O)O)cc1	NR3A LBD binder 29 (no result: EBV gp42 block, WT yeast gro inh, CHOP inhibitor)
CC1CCCCN1N=Nc1nc2c([nH]1)c(=O)n(C)c(=O)n2C (configuration not stated)	none (no result: EBV gp42 block, WT yeast gro inh, CHOP inhibitor)
Cc1ccc(OCC(=O)N2CCCCCCC2)cc1	none (no result: EBV gp42 block, WT yeast gro inh, CHOP inhibitor)
O=C(OCc1c(F)cccc1Cl)c1cc([N+](=O)[O-])ccc1N1CCOCC1	none (no result: EBV gp42 block, WT yeast gro inh, CHOP inhibitor)
COc1ccc(C(=O)C2CCCN(C(=O)c3noc4c3CCCC4)C2)cc1F (configuration not stated)	none
COc1ccc(C(=O)CSc2nnc(-c3ccc(C)cc3)o2)cc1	none
COc1ccccc1/C=C/CN1CCN(Cc2ccc(F)cc2)C(CCO)C1 (configuration not stated)	none
COc1ccc(Nc2ncnc3c2cnn3-c2ccccc2)cc1OC	none
O=[N+]([O-])c1cc(-c2ccn[nH]2)ccc1Cl	NR3A LBD binder 15
O=C(Nc1nc2ccccc2s1)c1ccc(N2CCCCC2)c([N+](=O)[O-])c1	CHOP inhibitor 79
O=C(C1CCCN(S(=O)(=O)c2cccnc2)C1)N1CCN(c2ccccn2)CC1 (configuration not stated)	none
CC(C)SCc1cc(N2CCCC2)nc(-c2ccccc2)n1	WT yeast gro inh 58.2
O=C(Nc1ccc(OCc2ccccc2)cc1)c1cccc([N+](=O)[O-])c1	NR3A LBD binder 27
O=C(C[n+]1ccc(-c2cc(C(=O)Nc3cccc(C(F)(F)F)c3)c3ccccc3n2)cc1)c1cccc([N+](=O)[O-])c1	CHOP inhibitor 81.5
COc1ccc(NC(=O)Nc2nnc(C(C)(C)C)s2)cc1	none (no result: WT yeast gro inh)
CC12CCC(c3c(C(=O)O)nn(-c4ccc(F)cc4)c31)C2(C)C (configuration not stated)	WT yeast gro inh 59.4
COc1ccccc1CC(=O)Nc1ccc2nc(C)sc2c1	none
Cc1ccn2c(Nc3ccccc3)c(-c3ccccn3)nc2c1	WT yeast gro inh 72.5, CHOP inhibitor 83.8
N#Cc1ccc(Oc2c(Cl)cncc2Cl)cc1	none (no result: EBV gp42 block, WT yeast gro inh, CHOP inhibitor)
